Published values pooled from the literature.
Compare with care: the assays were run in different laboratories.
Target: Calcium/calmodulin-dependent protein kinase type II subunit gamma (CAMK2G, Homo sapiens, UniProt Q13555)

| SMILES | test | setting | remaining binding |
| --- | --- | --- | --- |
| CN(C)c1nccc(-c2cnn3ncccc23)n1 | binding | 1 µM | 100% |
| CCCOc1ccc([C@H]2[C@H](C(=O)O)[C@@H](c3ccc4c(c3)OCO4)CN2CC(=O)Nc2c(CC)cccc2CC)cc1 | cell-free assay, competition with immobilised ligand | 1 µM | 95% |
| CN(C)c1ncc(F)c(-c2cnn3ncccc23)n1 | binding | 1 µM | 90% |
| COc1ncc2cc3ccccc3nc2c1C#N | cell-free assay, competition with immobilised ligand | 5 µM | 92% |
| O=C(O)[C@H]1[C@H](Cn2nnc3ccccc3c2=O)CC[C@@H]1C(=O)c1ccc(OCCC2CCOCC2)cc1 | cell-free assay, competition with immobilised ligand | 1 µM | 90% |
| CCN1CCN(Cc2ccc(C(=O)Nc3ccc(C)c(Oc4ccc5c(c4)CC(=O)N5)c3)cc2C(F)(F)F)CC1 | binding, competition with immobilised ligand | 1 µM | 97% |
| COc1cnc(Nc2cccc(S(N)(=O)=O)c2)nc1N1CCN(c2ccccc2)CC1 | binding, competition with immobilised ligand | 1 µM | 94% |
| CN(C)c1nccc(-c2cnc3ncccn23)n1 | binding | 1 µM | 100% |
| Cc1cnc(Nc2ccc(C(=O)N3CCC(N4CCCC4)CC3)cc2)nc1-c1cc2ccccc2s1 | binding, competition with immobilised ligand | 1 µM | 74% |
| FC(F)(F)c1ccc2c(c1)nc(-c1cccnc1)n2C1CC1 | cell-free assay, competition with immobilised ligand | 1 µM | 100% |
| F[C@@H]1CCN(c2nccc(-c3cnn4ncccc34)n2)C1 | binding | 1 µM | 100% |
| CNC(=O)[C@@H]1CC[C@@H](n2c(-c3ccc4cnccc4c3)nc3ccc(C(=O)NCc4cccc(C(N)=O)c4)cc32)C1 | binding, competition with immobilised ligand | 1 µM | 100% |
| O=C(c1ccc(Nc2ncc(Cl)c(-c3ccc(Cl)s3)n2)cc1)N1CCC(N2CCCC2)CC1 | binding, competition with immobilised ligand | 1 µM | 80% |
| C[C@@H]1CN(c2cc(-c3n[nH]c4ccc(OC5(C)CC5)cc34)ncn2)C[C@H](C)O1 | cell-free assay, competition with immobilised ligand | 0.1 µM | 100% |
| C=CC(=O)N1CCC(C(=O)NCC(=O)N2CCN(c3nc(-c4cnc(N)nc4C(F)F)nc(N4CCOCC4)n3)CC2)CC1 | binding, competition with immobilised ligand | 1 µM | 100% |
| CO[C@H]1CC[C@H](CNc2ccc(S(=O)(=O)NC(=O)c3ccc(N4CCN(CC5=C(c6ccc(Cl)cc6)CC(C)(C)CC5)CC4)cc3Oc3cnc4[nH]ccc4c3)cc2[N+](=O)[O-])CC1 | cell-free assay, competition with immobilised ligand | 1 µM | 75% |
| O=C(c1ccc(Nc2nccc(-c3cc4ccccc4s3)n2)cc1)N1CCC(N2CCCC2)CC1 | binding, competition with immobilised ligand | 1 µM | 81% |
| O=C(Nc1c[nH]nc1C(=O)NC1CCNCC1)c1cc(F)cc(F)c1 | binding, competition with immobilised ligand | 1 µM | 100% |
| c1cnn2ncc(-c3ccnc(N4CCC45COC5)n3)c2c1 | binding | 1 µM | 91% |
| Cc1cc(-n2nc(Cc3cc(F)cc(C(F)(F)F)c3)nc2C)ccc1C(N)=O | cell-free assay, competition with immobilised ligand | 1 µM | 100% |
| FC(F)(F)Oc1cccc(-c2cnc3ccc(-c4ccncc4)nn23)c1 | cell-free assay, competition with immobilised ligand | 5 µM | 39% |
